The subject of assay [1] is Rattus norvegicus. In words: Dopaminergic activity in Sprague-Dawley rat assessed as stereotyped behavior characterized by sniffing and biting at 0.5 to 2 mg/kg, sc. Format: functional, organism-based. In a few lines: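 Male Sprague-Dawley rats in groups of 10 received agents sc, dissolved in distilled water containing 0.1% sodium metabisulfite, and were scored for stereotyped sniffing and biting. Testing ran 08:00-18:00 h in sound-proofed rooms at 21 ± 2 °C. The reported range runs from the threshold dose to the dose producing the maximum attainable response, in mg/kg sc.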

Assay [2] relates to Mus musculus. In words: Dopaminergic activity in albino mouse assessed as stereotyped behavior characterized by sniffing and biting at 1.5 to 4 mg/kg, sc. Format: functional, organism-based.
Assay [3] concerns Mus musculus. In words: Dopaminergic activity in albino mouse assessed as induction of climbing behavior at 0.5 to 1.5 mg/kg, sc. Format: functional, organism-based. In a few lines: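 Male albino mice (20-25 g, N = 10) received agents sc in water with 0.1% sodium metabisulfite. They were placed in perspex cages lined with wire mesh and counted as climbing when holding the wire with all four paws. Read-outs were climbing index (% time climbing in the 30 min after the first climb) and maximum single-climb time. Range given is threshold to maximal dose.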

Assay [4] concerns Mus musculus. Description: Dopaminergic activity in albino mouse assessed as induction of ipsilateral circling behavior at 0.25 to 1 mg/kg, sc. Format: functional, organism-based. In a few lines:
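Mice received a unilateral caudate-putamen electrolesion (1.5 mA, 15 s). After 14 days they were screened with apomorphine HCl 1.0 mg/kg sc, and animals circling ≥7 ipsilateral revolutions/2 min were kept. After 7 days' recovery, agents were given sc and complete one-direction revolutions were counted manually. Lesion sites were verified histologically. Range given is threshold to maximal dose.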

The test system of assay [5] is Rattus norvegicus. In words: Dopaminergic activity in Sprague-Dawley rat assessed as hyperactivity up to 6.25 to 50 ug administered into nucleus accumbens. The assay is classed as functional, organism-based. Put shortly: (§1)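 Male Sprague-Dawley rats (250 ± 26 g) had guide cannulae implanted for bilateral injection into caudate-putamen and nucleus accumbens, and were used 10–14 days later. Nialamide 100 mg/kg ip was given 2 h before. Drug in N2-bubbled water (minimal DMF if needed), 1–2 µL over 60 s. Hyperactivity was read as photocell counts/5 min, stereotypy was scored, and cannula sites were checked histologically.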

For assay [6], the system named is Rattus norvegicus. Description: Dopaminergic activity in Sprague-Dawley rat assessed as stereotyped behavior characterized by continous sniffing up to 12.5 to 50 ug administered into nucleus accumbens. The assay is classed as functional, organism-based. In a few lines: as §1
Assay [7] concerns Rattus norvegicus. Description: Dopaminergic activity in Sprague-Dawley rat assessed as biting behavior up to 50 ug administered into nucleus accumbens. Format: functional, organism-based. In a few lines:
as §1

The subject of assay [8] is Rattus norvegicus. Description: Dopaminergic activity in Sprague-Dawley rat assessed as hyperactivity behavior administered into nucleus caudate-putamen measured up to 25 ug from 30 to 45 mins to persisted up to 5 to 6 hrs. The assay is classed as functional, organism-based. Put shortly:
as §1

For assay [9], the system named is Rattus norvegicus. In words: Dopaminergic activity in Sprague-Dawley rat assessed as stereotypic behavior administered into caudate-putamen measured up to 25 ug from 5 to 15 mins to persisted up to 5 to 6 hrs. The assay is classed as functional, organism-based. In a few lines:
as §1

Assay [10] has as its system Rattus norvegicus. Description: Dopaminergic activity in Sprague-Dawley rat assessed as hyperactivity up to 25 ug administered into caudate-putamen. The assay is classed as functional, organism-based. Put shortly: as §1
Assay [11] deals with Rattus norvegicus. In words: Dopaminergic activity in Sprague-Dawley rat assessed as stereotyped behavior characterized by continous sniffing up to 25 ug administered into caudate-putamen. The assay is classed as functional, organism-based. Put shortly:
as §1

Assay [12] relates to Rattus norvegicus. In words: Dopaminergic activity in Sprague-Dawley rat assessed as hyperactivity behavior administered into nucleus caudate-putamen measured up to 25 ug from 30 to 45 mins to persisted up to 3 hrs. The assay is classed as functional, organism-based. Put shortly:
as §1

Assay [13] concerns Rattus norvegicus. In words: Dopaminergic activity in Sprague-Dawley rat assessed as stereotypic behavior administered into caudate-putamen measured up to 25 ug from 5 to 15 mins to persisted up to 3 hrs. The assay is classed as functional, organism-based. Put shortly:
as §1

For assay [14], the system named is Rattus norvegicus. Description: Dopaminergic activity in Sprague-Dawley rat assessed as stereotyped behavior characterized by sniffing and biting at up to 10 mg/kg, sc. Format: functional, organism-based. Also on record: dose 10 mg/kg. Put shortly: (§2)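 Male Sprague-Dawley rats, groups of 10, were dosed sc in distilled water with 0.1% sodium metabisulfite, with solvent controls. Stereotyped sniffing and biting were scored as for intracerebral tests at 21 ± 2 °C between 08:00 and 18:00 h. Dose range runs from the threshold dose to the dose giving maximal response, in mg/kg sc.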

Assay [15] relates to Mus musculus. In words: Dopaminergic activity in albino mouse assessed as stereotyped behavior characterized by sniffing and biting at up to 10 mg/kg, sc. Details: dose 10 mg/kg. The assay is classed as functional, organism-based. Put shortly:
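Male albino mice (20–25 g, N = 10) were dosed sc in water containing 0.1% sodium metabisulfite and scored for stereotyped sniffing and biting. Dose range runs from the threshold dose to the dose giving maximal response, in mg/kg sc.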

For assay [16], the system named is Mus musculus. Description: Dopaminergic activity in albino mouse assessed as induction of climbing behavior up to 10 mg/kg, sc. The assay is classed as functional, organism-based. Details: dose 10 mg/kg. Put shortly: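 Male albino mice (20–25 g, N = 10) were dosed sc in water with 0.1% sodium metabisulfite and placed in wire-mesh-lined cages. A mouse counted as climbing when holding the wire with all four paws. Measures: climbing index (% time climbing in the 30 min after the first climb) and maximum single-climb time. Doses run from threshold to maximal response.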

Assay [17] concerns Mus musculus. Description: Dopaminergic activity in albino mouse assessed as induction of ipsilateral circling behavior up to 10 mg/kg, sc. Details: dose 10 mg/kg. Format: functional, organism-based. Put shortly:
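Male albino mice (30–35 g) received a unilateral caudate-putamen electrolesion (1.5 mA, 15 s) and 14 days of recovery. Only mice circling ≥7 ipsilateral revolutions/2 min after apomorphine HCl 1.0 mg/kg sc were kept, with a further 7 days of recovery. After sc dosing, complete revolutions in one direction were counted manually. Lesion sites were verified afterwards.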

In the next assay the test system is Canis familiaris. In words: Emetic activity in sc dosed dogs assessed as frequency of vomiting for 1 hr relative to apomorphine. The assay is classed as functional, Canis lupus familiaris.
A further assay relates to Felis catus. Description: Inhibition of electrical-stimulation of postganglionic cardioaccelerator nerve in iv dosed cat. To be noted: read-out: ID50 (the source's name). Format: functional. Put shortly:
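Cats were anaesthetised with sodium pentobarbital 30 mg/kg and ventilated. The right postganglionic cardioaccelerator nerves were stimulated with bipolar electrodes (2 Hz, 5 ms pulses, supramaximal voltage, 20–30 s trains), and heart rate was read by cardiotachometer. Doses were spaced at 0.48 log intervals, and the dose inhibiting positive chronotropic responses by 50% was calculated.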

For assay [18], the system named is Rattus norvegicus. Description: Dopaminergic activity in Sprague-Dawley rat assessed as stereotyped behavior characterized by sniffing and biting at 1 to 10 mg/kg, sc. The assay is classed as functional, organism-based. In a few lines: as §2

Molecules are shown by their SMILES. Active and inactive are the calls of the source.

Experimental findings from ChEMBL document CHEMBL3228001, “Rigid congeners of dopamine based on octahydrobenzo[f]quinoline: peripheral and central effects” (1979) are described below.

For the compound `CN1CCc2cccc3c2[C@H]1Cc1ccc(O)c(O)c1-3`, the result with Rattus norvegicus [1], in the assay with Mus musculus [2], with Mus musculus [3] and in the assay with Mus musculus [4] was Active.

`NCCc1ccc(O)c(O)c1`: the outcome in the assay on Rattus norvegicus [5], in the assay with Rattus norvegicus [6], in the assay on Rattus norvegicus [8] and with Rattus norvegicus [9] was Active. In the assay with Rattus norvegicus [7], the outcome was inactive.

As to `Oc1ccc2c(c1O)CC[C@@H]1NCCC[C@H]21` (relative stereo), the result in the assay with Rattus norvegicus [5], in the assay with Rattus norvegicus [6], in the assay with Rattus norvegicus [10], in the assay with Rattus norvegicus [11], with Rattus norvegicus [14] and with Mus musculus [15] was inactive. Besides, the result with Mus musculus [16] and in the assay on Mus musculus [17] was inactive. The outcome with Rattus norvegicus [12] and with Rattus norvegicus [13] was Active. For the same compound, in the assay on Canis familiaris, the “fold change (FC)” value turned out to be 0.024. In the assay with Felis catus, the ED50 is 0.027 µmol/kg.

With `CCN1CCC[C@@H]2c3ccc(O)c(O)c3CC[C@@H]21` (relative stereo), the result in the assay on Rattus norvegicus [5], in the assay on Rattus norvegicus [6], with Rattus norvegicus [10], in the assay with Rattus norvegicus [12] and with Rattus norvegicus [13] was Active. Moreover, the result in the assay on Rattus norvegicus [14], in the assay with Mus musculus [15], with Mus musculus [16] and in the assay with Mus musculus [17] was inactive. For the same compound, the “fold change (FC)” value with Canis familiaris is 0.053.

Take `Oc1ccc2c(c1O)CC[C@H]1NCCC[C@H]21` (relative stereo): the result in the assay on Rattus norvegicus [5], in the assay with Rattus norvegicus [6], in the assay on Mus musculus [15], in the assay on Mus musculus [16] and with Mus musculus [17] was inactive. The result with Rattus norvegicus [10], in the assay on Rattus norvegicus [11], in the assay on Rattus norvegicus [12], in the assay on Rattus norvegicus [13] and with Rattus norvegicus [18] was Active. The “fold change (FC)” value in the assay on Canis familiaris is on record as 4.5. Besides, in the assay on Felis catus, the ED50 was determined as 0.0007 µmol/kg.
